Test results published in ChEMBL document CHEMBL1151684, “Synthesis and antitumoral activity of novel 3-(2-substituted-1,3,4-oxadiazol-5-yl) and 3-(5-substituted-1,2,4-triazol-3-yl) beta-carboline derivatives” (2008).

Tests used:
Format in all cases: functional
K562 = assay: Growth inhibition of human K-562 cells after 48 hrs by sulforhodamine B assay; conditions: K562, 48 h
Procedure, shortened: (§1)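 Sulforhodamine B colorimetric assay following the NCI standard protocol, with doxorubicin as positive control. Each compound was tested at four concentrations in 10-fold dilutions (0.25 to 250). GI50, the concentration giving 50% growth reduction versus untreated control cells, was derived from dose–response curves.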

[1] = Growth inhibition of human NCI-460 cells after 48 hrs by sulforhodamine B assay; conditions: NCI-460, 48 h; procedure, shortened: as §1
UACC-62 = assay: Growth inhibition of human UACC-62 cells after 48 hrs by sulforhodamine B assay; conditions: UACC-62, 48 h; procedure, shortened: as §1
MCF7 = assay: Growth inhibition of human MCF7 cells after 48 hrs by sulforhodamine B assay; conditions: MCF7, 48 h; procedure, shortened: as §1
OVCAR = assay: Growth inhibition of human OVCAR cells after 48 hrs by sulforhodamine B assay; procedure, shortened: as §1
[2] = Growth inhibition of human PCO3 cells after 48 hrs by sulforhodamine B assay; conditions: PCO3, 48 h; procedure, shortened: as §1
HT-29 = assay: Growth inhibition of human HT-29 cells after 48 hrs by sulforhodamine B assay; conditions: HT-29, 48 h; procedure, shortened: as §1
786-0 = assay: Growth inhibition of human 786-0 cells after 48 hrs by sulforhodamine B assay; conditions: 786-0, 48 h; for CC50: read-out: LC50 (the source's name); procedure, shortened: as §1

| Structure (SMILES) | GI50 (K562) | TGI (K562) | GI50 [1] | LC50 (concentration for 50% net cell kill) [1] | TGI [1] | GI50 (UACC-62) | TGI (UACC-62) | GI50 (MCF7) | TGI (MCF7) | GI50 (OVCAR) | TGI (OVCAR) | GI50 [2] | TGI [2] | GI50 (HT-29) | TGI (HT-29) | GI50 (786-0) | TGI (786-0) | CC50 (786-0) | LC50 (concentration killing 50% of cells) [2] | LC50 (concentration killing 50% of the cells, NCI protocol) (OVCAR) | also measured |
| --- | --- | --- | --- | --- | --- | --- | --- | --- | --- | --- | --- | --- | --- | --- | --- | --- | --- | --- | --- | --- | --- |
| CN(C)c1ccc(-c2nc(-c3n[nH]c(=S)n3N)cc3c2[nH]c2ccccc23)cc1 | > 100 µM | > 100 µM | 0.2 µM | > 100 µM | 71.8 µM | 50.4 µM | > 100 µM | > 100 µM | > 100 µM | > 100 µM | > 100 µM | > 100 µM | > 100 µM | > 100 µM | > 100 µM | 0.97 µM | 80 µM | > 100 µM |  |  |  |
| Oc1ccc(-c2nc(-c3n[nH]c(=S)[nH]3)cc3c2[nH]c2ccccc23)cc1 | > 100 µM | > 100 µM | 6.69 µM |  | > 100 µM | 10.6 µM | > 100 µM | 19.8 µM | > 100 µM | 6.41 µM | > 100 µM | 0.5 µM | 40.7 µM | 46.2 µM | > 100 µM | 0.17 µM | 23.8 µM | > 100 µM | > 100 µM |  |  |
| CN(C)c1ccc(-c2nc(-c3n[nH]c(=S)[nH]3)cc3c2[nH]c2ccccc23)cc1 | 11.1 µM | > 100 µM | 0.06 µM | > 100 µM | 8.96 µM | 1.74 µM | > 100 µM | 8.63 µM | 37 µM | 1.09 µM | 7.28 µM | 1.37 µM | 6.68 µM | 8.63 µM | 51.5 µM | 0.04 µM | 1.24 µM | 37.3 µM | > 100 µM | 47.9 µM | LC50 (concentration killing 50% of cells) (MCF7): > 100 µM |
| CSc1nnc(-c2cc3c([nH]c4ccccc43)c(-c3ccc([N+](=O)[O-])cc3)n2)o1 | > 100 µM |  | > 100 µM |  |  | > 100 µM |  | > 100 µM |  | > 100 µM |  | > 100 µM |  | > 100 µM |  | > 100 µM |  |  |  |  |  |
| COc1cc(-c2nc(-c3nnc(SC)o3)cc3c2[nH]c2ccccc23)ccc1O | 22.6 µM | > 100 µM | 4.82 µM |  | > 100 µM | 17.8 µM | 48.6 µM | 12.7 µM | 28.1 µM | 16.4 µM | 59.8 µM | 7.53 µM | 39.4 µM | 7.31 µM | 39.4 µM | 15.3 µM | 36.3 µM | > 100 µM | > 100 µM |  | LC50 (concentration killing 50% of cells, NCI protocol) (UACC-62): > 100 µM; LC50 (concentration killing 50% of cells) (MCF7): 61.2 µM; LC50 (concentration killing 50% of the cells present at the start) (HT-29): > 100 µM |
| S=c1[nH]nc(-c2cc3c([nH]c4ccccc43)c(-c3ccccc3)n2)[nH]1 | 3.2 µM |  | 6.36 µM |  |  | 6.36 µM |  | > 100 µM |  | 64.9 µM |  | 4.11 µM |  | 35.5 µM |  | 7.56 µM |  |  |  |  |  |
| CSc1nnc(-c2cc3c([nH]c4ccccc43)c(-c3ccc(N(C)C)cc3)n2)o1 | > 100 µM |  | > 100 µM |  |  | > 100 µM |  | > 100 µM |  | > 100 µM |  | 92.6 µM |  | 87.4 µM |  | > 100 µM |  |  |  |  |  |
| CSc1nnc(-c2cc3c([nH]c4ccccc43)c(-c3ccccc3Cl)n2)o1 | 0.17 µM | 68.4 µM | 1.64 µM | > 100 µM | 4.2 µM | 15.2 µM | > 100 µM | 16.8 µM | 51.9 µM | 0.01 µM | 0.1 µM | 1.03 µM | 3.8 µM | 8.02 µM | 99.6 µM | 48.6 µM | > 100 µM |  | 73.5 µM | 10.1 µM | LC50 (concentration causing 50% net cell kill) (K562): > 100 µM; LC50 (concentration killing 50% of cells) (MCF7): > 100 µM; LC50 (concentration killing 50% of the cells present at the start) (HT-29): > 100 µM |
| Nn1c(-c2cc3c([nH]c4ccccc43)c(-c3ccc(O)cc3)n2)n[nH]c1=S | 29.9 µM | > 100 µM | 0.15 µM |  | 12.2 µM | 22.5 µM | > 100 µM | 61.2 µM | > 100 µM | 27.5 µM | 98.4 µM | 25.5 µM | > 100 µM | 34 µM | > 100 µM | 0.26 µM | 94.1 µM | > 100 µM |  | > 100 µM |  |
| COc1ccc(-c2nc(-c3n[nH]c(=S)[nH]3)cc3c2[nH]c2ccccc23)cc1 | > 100 µM |  | 0.1 µM |  |  | 66.8 µM |  | > 100 µM |  | > 100 µM |  | > 100 µM |  | > 100 µM |  | 7.48 µM |  |  |  |  |  |
| Nn1c(-c2cc3c([nH]c4ccccc43)c(-c3ccccc3Cl)n2)n[nH]c1=S | 62.4 µM | > 100 µM | 15.4 µM | > 100 µM | 38 µM | 20.2 µM | 86.1 µM | 70.1 µM | > 100 µM | 6.8 µM | 49.9 µM | 24.7 µM | > 100 µM | 33 µM | > 100 µM | 39.5 µM |  | > 100 µM |  | > 100 µM | LC50 (concentration killing 50% of cells, NCI protocol) (UACC-62): > 100 µM |
| Nn1c(-c2cc3c([nH]c4ccccc43)c(-c3ccccc3)n2)n[nH]c1=S | 9.93 µM | > 100 µM | 1.59 µM | > 100 µM | 54.7 µM | 24.3 µM | > 100 µM | 15 µM | 32.5 µM | 12 µM | 25.3 µM | 10.9 µM | 30.6 µM | 15 µM | 86.9 µM | 10.9 µM | 49.4 µM | > 100 µM | > 100 µM | 52.5 µM | LC50 (concentration killing 50% of cells) (MCF7): > 100 µM |
| CSc1nnc(-c2cc3c([nH]c4ccccc43)c(-c3ccccc3)n2)n1N | 2.04 µM |  | > 100 µM |  |  | > 100 µM |  | > 100 µM |  | > 100 µM |  | > 100 µM |  | > 100 µM |  | > 100 µM |  |  |  |  |  |
